Assays:
Liver = assay: Intrinsic clearance in human liver microsomes assessed as per mg protein up to 60 mins by LC-MS/MS analysis; assay type: ADME, microsome; conditions: 1 h
Procedure, shortened: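 Compound at 0.1 μM final (0.01% DMSO, 0.005% BSA) incubated at 37 °C with human, rat or mouse liver microsomes (0.33 mg/mL protein) in 0.1 M Tris/HCl pH 7.4, with 5 mM MgCl2 and 1 mM NADPH. Samples taken at 0, 7, 17, 30 and 60 min, quenched by methanol precipitation, centrifuged, and parent measured by LC-MS/MS. T1/2 and Clint derived.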

[1] = Half life in Sprague-Dawley rat at 1.0 mg/kg, iv; assay type: ADME, organism-based; conditions: in vivo
Procedure, shortened: (§1)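 Male SD rats dosed i.v. at 1.0 mg/kg or orally at 3.0 mg/kg. Vehicle is DMSO, Tween 80 and normal saline. Plasma concentration–time data give CL, Vss, T1/2, Cmax, Tmax, MRT, AUC and oral bioavailability F.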

[2] = AUC in Sprague-Dawley rat at 1.0 mg/kg, iv; assay type: ADME, organism-based; conditions: in vivo; procedure, shortened: as §1
[3] = MRT (infinity) in Sprague-Dawley rat at 3.0 mg/kg, po; assay type: ADME, organism-based; conditions: in vivo
Procedure, shortened: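 Male SD rats dosed orally at 3.0 mg/kg in DMSO/Tween 80/normal saline; plasma profile gives T1/2, Cmax, Tmax, AUC, MRT; F from comparison with 1.0 mg/kg i.v. dosing.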

[4] = Volume of distribution at steady state in Sprague-Dawley rat at 1.0 mg/kg, iv; assay type: ADME, organism-based; conditions: in vivo, read-out: Vdss
Procedure, shortened: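 Male SD rats given 1.0 mg/kg i.v. in DMSO/Tween 80/normal saline vehicle; plasma concentration–time profile used for clearance, Vss, MRT.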

MGC-803 = assay: Antiproliferative activity against human MGC803 cells after 72 hrs by sulforhodamine B assay; assay type: functional, cell-based; conditions: MGC-803, 72 h
Procedure, shortened: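 Cells grown in ATCC-specified medium with 10% heat-inactivated FBS, penicillin/streptomycin and 10 mM Hepes, at 37 °C under 5% CO2. Seeded, cultured overnight, then exposed to gradient concentrations for 72 h. Growth read by SRB staining; inhibition % = [1−(A450 treated/A450 control)]×100. IC50 obtained by the Logit method from independent experiments.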

HCT-116 [5] = assay: Induction of apoptosis in human HCT116 cells assessed as late apoptotic cells at 2 uM after 48 hrs by Annexin V-FITC/propidium iodide staining-based FACS analysis (reference value: 5.74%); assay type: functional
HCT-116 [6] = assay: Induction of apoptosis in human HCT116 cells pretreated with Z-VAD-FMK pan-caspase inhibitor for 1 hr assessed as early apoptotic cells at 1 uM after 48 hrs by Annexin V-FITC/propidium iodide staining-based FACS analysis (reference value: 1.34%); assay type: functional; parameters: scale not given: the % may be the effect or the level left
Mus musculus [7] = assay: Toxicity in BALB/C nude mouse xenografted with human HCT116 cells assessed as body weight loss at 10 mg/kg, iv once daily for 14 days starting on day 14 post tumor implantation measured every 4 days during compound dosing; assay type: organism-based; conditions: in vivo
Procedure, shortened: (§2)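 Male BALB/c nude mice (18–20 g) with subcutaneous HCT116 implants in right axilla; treatment from day 14 once tumors exceeded 100 mm3, randomized (6/treated, 10/control group); 10 mg/kg i.v. or 30 mg/kg i.p. daily for 14 days in 1% DMSO/saline; 5-FU 15 mg/kg as reference; body weight tracked, mean ± SD of 6 mice.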

Mus musculus [8] = assay: Toxicity in BALB/C nude mouse xenografted with human HCT116 cells assessed as body weight loss at 30 mg/kg, ip once daily for 14 days starting on day 14 post tumor implantation measured every 4 days during compound dosing; assay type: organism-based; conditions: in vivo; procedure, shortened: as §2

SMILES: CCN(CC)CCCn1c2c(c3ccccc3c1=O)C(=O)C(=O)c1cc(C)oc1-2
- intrinsic clearance (Liver): 23.5 mL/min/g
- half-life [1]: 1.51 h
- AUC [2]: 114 ng·h/mL
- MRT inf [3]: 3.72 h
- Vd [4]: 7.98 L/kg
- IC50 (MGC-803): 260 nM
- Activity (HCT-116 [5]): 32.63%
- Activity (HCT-116 [6]): 2.99%
- Activity (Mus musculus [7]): Non-Toxic
- Activity (Mus musculus [8]): Non-Toxic

From ChEMBL document CHEMBL4033782, “Structural Modification of Natural Product Tanshinone I Leading to Discovery of Novel Nitrogen-Enriched Derivatives with Enhanced Anticancer Profile and Improved Drug-like Properties” (J Med Chem, 2018)
